Here are results for eight compounds from ChEMBL document CHEMBL1914409, “Cytotoxicity and gene expression profiles of novel synthesized steroid derivatives as chemotherapeutic anti-breast cancer agents” (Bioorg Med Chem, 2011).

The test system of experiment [1] is MCF7. In words: Reduction in VEGF mRNA expression in human MCF7 cells by RT-PCR relative to control. It counts as functional, cell-based. Put shortly:
(§1)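 RNA taken from MCF-7 cells after 48 h treatment in the cytotoxicity study, then oligo(dT)-primed reverse transcription (25 °C 10 min, 42 °C 1 h). Semi-quantitative PCR run with VEGF 40 cycles (59 °C annealing), CYP19 50 cycles (60 °C), hAP-2γ 20 cycles (65 °C) and β-actin 40 cycles (60 °C). Gel band intensity expressed as a ratio to β-actin; P<0.05.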

For experiment [2], the system named is MCF7. Nature of the experiment: Cytotoxicity against human MCF7 cells assessed as growth inhibition after 48 hrs by SRB assay. The conditions noted are these: MCF7, 48 h. The experiment is classed as functional, cell-based. Summed up:
(§2)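 MCF-7 (ATCC) kept in RPMI-1640 with penicillin/streptomycin and FBS, used at 90% confluence and seeded at 5×10^4–10^5 cells/well. Exposed to 5, 12.5, 25 or 50 µg/mL of compound in DMSO for 24, 48 or 72 h, with vehicle-treated controls and 6 wells per concentration. Cells fixed in cold TCA and stained with 0.4% SRB; dye taken up in 10 mM Tris pH 10.5 and read at 564 nm. Result given as % growth inhibition versus control.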
In general terms: Sulforhodamine B stains cellular protein and so reports cell mass.

In experiment [3] the test system is MCF7. Nature of the experiment: Reduction in AP-2 gamma mRNA expression in human MCF7 cells by RT-PCR relative to control. The experiment is classed as functional, cell-based. Put shortly:
as §1

Experiment [4] concerns MCF7. In words: Reduction in CYP19 mRNA expression in human MCF7 cells by RT-PCR relative to control. It counts as functional, cell-based. Summed up:
as §1

Experiment [5] concerns MCF7. Nature of the experiment: Cytotoxicity against human MCF7 cells assessed as growth inhibition at 12.5 ug/ml after 24 hrs by SRB assay. It counts as functional. Summed up: as §2
The test system of experiment [6] is MCF7. Nature of the experiment: Cytotoxicity against human MCF7 cells assessed as growth inhibition after 72 hrs by SRB assay. It counts as functional, cell-based. The following applies: MCF7, 72 h. Summed up: as §2
Experiment [7] has as its system MCF7. Nature of the experiment: Cytotoxicity against human MCF7 cells assessed as growth inhibition at 5 ug/ml after 72 hrs by SRB assay relative to control. The experiment is classed as functional. Put shortly:
as §2

Experiment [8] has as its system MCF7. In words: Cytotoxicity against human MCF7 cells assessed as growth inhibition at 25 ug/ml after 24 hrs by SRB assay. It counts as functional. Put shortly: as §2
Experiment [9] concerns MCF7. In words: Cytotoxicity against human MCF7 cells assessed as growth inhibition after 24 hrs by SRB assay. The experiment is classed as functional, cell-based. The following applies: MCF7, 24 h. Summed up:
as §2

In experiment [10] the test system is MCF7. Nature of the experiment: Cytotoxicity against human MCF7 cells assessed as growth inhibition at 50 ug/ml after 24 hrs by SRB assay. It counts as functional, cell-based. Summed up:
as §2

Experiment [11] has as its system MCF7. In words: Cytotoxicity against human MCF7 cells assessed as growth inhibition at 25 ug/ml after 48 hrs by SRB assay. The experiment is classed as functional, cell-based. Summed up:
as §2

For experiment [12], the system named is MCF7. Nature of the experiment: Cytotoxicity against human MCF7 cells assessed as growth inhibition at 50 ug/ml after 48 hrs by SRB assay. The experiment is classed as functional, cell-based. Put shortly: as §2
The subject of experiment [13] is MCF7. In words: Cytotoxicity against human MCF7 cells assessed as growth inhibition at 5 ug/ml after 48 hrs by SRB assay. It counts as functional, cell-based. Put shortly: as §2
Experiment [14] has as its system MCF7. In words: Cytotoxicity against human MCF7 cells assessed as growth inhibition at 12.5 ug/ml after 48 hrs by SRB assay. The experiment is classed as functional, cell-based. Put shortly: as §2
In experiment [15] the test system is MCF7. Nature of the experiment: Cytotoxicity against human MCF7 cells assessed as growth inhibition at 12.5 ug/ml after 72 hrs by SRB assay. The experiment is classed as functional. The conditions noted are these: MCF7, 72 h, read-out: GI. Summed up:
as §2

Each structure is given as a SMILES string. Activity calls are given as the source filed them. The rule behind the calls is not given here.

In the case of `C[C@]12CC[C@H]3[C@@H](CCC4=CC(=O)CC[C@@]43C)[C@@H]1CC[C@@H]2n1c(=S)n(-c2ccccc2)c(=O)c2ccccc21`, the result in the experiment on MCF7 [1], in the experiment with MCF7 [3] and with MCF7 [4] was Active. For the same compound, the values for the concentration for half-maximal inhibition (IC50) in the experiment on MCF7 [2], in the experiment on MCF7 [6] and with MCF7 [9] were 12.5 µM, 17.5 µM and 13.1 µM, respectively. Further, the “growth inhibition (GI)” value in the experiment with MCF7 [5], with MCF7 [7], with MCF7 [8], in the experiment on MCF7 [10], with MCF7 [11] and in the experiment on MCF7 [12] was “Active” in each case.
On to `CC(=O)O[C@H]1CC[C@@]2(C)[C@@H](CC[C@@H]3[C@@H]2CC[C@]2(C)c4nc(CC#N)sc4C[C@@H]32)C1`, for which the result in the experiment with MCF7 [1], in the experiment with MCF7 [3] and in the experiment on MCF7 [4] was Active. Moreover, the concentration for half-maximal inhibition (IC50) in the experiment with MCF7 [2] was 2.5 µM; in the experiment on MCF7 [6], 2.9 µM; in the experiment with MCF7 [9], 2.9 µM. The “growth inhibition (GI)” value in the experiment with MCF7 [13], in the experiment with MCF7 [14], in the experiment with MCF7 [10], with MCF7 [11] and in the experiment with MCF7 [12] was “Active” throughout. For the same compound, the inhibition of growth at 12.5 µg/mL came out at 91% in the experiment on MCF7 [5] (MCF7, 24 h, read-out: GI) and 91% with MCF7 [15]. In addition, the inhibition of growth at 5 µg/mL with MCF7 [7] (MCF7, 72 h, read-out: GI) turned out to be 93%. In the experiment on MCF7 [8] (MCF7, 24 h, read-out: GI), the inhibition of growth at 25 µg/mL amounted to 85%.
For the compound `C[C@]12CC[C@H]3[C@@H](CCC4=CC(=O)CC[C@@]43C)[C@@H]1CC[C@@H]2n1c(=S)n(-c2ccccc2)c(=O)c2cc(F)ccc21`, the result in the experiment with MCF7 [1], in the experiment with MCF7 [3] and in the experiment on MCF7 [4] was Active. For the same compound, the IC50 in the experiment with MCF7 [2] worked out at 11.5 µM; in the experiment with MCF7 [6], 16 µM; in the experiment with MCF7 [9], 17.7 µM. Moreover, the “growth inhibition (GI)” value with MCF7 [7], in the experiment on MCF7 [8], in the experiment with MCF7 [10], with MCF7 [11] and in the experiment on MCF7 [12] was “Active” in each case.
Turning to `CC(=O)O[C@H]1CC[C@@]2(C)[C@@H](CC[C@@H]3[C@@H]2CC[C@]2(C)/C(=N/C4CCNN=C4O)CC[C@@H]32)C1` (stereo partly specified), the outcome in the experiment with MCF7 [1], in the experiment on MCF7 [3] and in the experiment on MCF7 [4] was Active. For the same compound, the half-maximal inhibitory concentration (IC50) came out at 9.9 µM with MCF7 [2], 11.5 µM in the experiment on MCF7 [6] and 18.5 µM in the experiment with MCF7 [9]. In addition, the “growth inhibition (GI)” value in the experiment with MCF7 [14], in the experiment on MCF7 [7], in the experiment on MCF7 [8], with MCF7 [10], in the experiment with MCF7 [11] and in the experiment with MCF7 [12] was “Active” in each case.
On to `C[C@]12CC[C@H](O)C[C@@H]1CC[C@@H]1[C@@H]2CC[C@@]2(C)[C@H]1CC[C@]21OC1C(=O)c1ccccc1` (stereo partly specified), for which the result with MCF7 [1], in the experiment with MCF7 [3] and in the experiment with MCF7 [4] was Active. Besides, the IC50 is 7.3 µM in the experiment with MCF7 [2], 17.3 µM in the experiment with MCF7 [6] and 17.1 µM in the experiment with MCF7 [9]. Besides, the “growth inhibition (GI)” value in the experiment with MCF7 [14], in the experiment with MCF7 [5], with MCF7 [7], in the experiment with MCF7 [8], in the experiment on MCF7 [10] and in the experiment with MCF7 [11] was “Active” in each case. The “growth inhibition (GI)” value in the experiment on MCF7 [12] was “Active”.
For `CC(=O)O[C@H]1CC[C@@]2(C)[C@@H](CC[C@@H]3[C@@H]2CC[C@]2(C)/C(=N/c4ccc(S(=O)(=O)N(CCO)c5ncccn5)cc4)CC[C@@H]32)C1`, the outcome in the experiment on MCF7 [1], with MCF7 [3] and with MCF7 [4] was Active. Besides, the half-maximal inhibitory concentration (IC50) in the experiment on MCF7 [2] was 7.5 µM; in the experiment on MCF7 [6], 10 µM; in the experiment with MCF7 [9] it was 14.7 µM. The “growth inhibition (GI)” value in the experiment with MCF7 [14], with MCF7 [5], with MCF7 [7], in the experiment with MCF7 [8], with MCF7 [10] and in the experiment on MCF7 [11] was “Active” each time. In the experiment with MCF7 [12], the “growth inhibition (GI)” value was “inactive”.
For `C[C@]12CC[C@H]3[C@@H](CCC4=C[C@]5(CC[C@@]43C)OC5C(=O)c3ccccc3)[C@@H]1CC[C@@H]2O` (stereo partly specified), the outcome in the experiment on MCF7 [1], in the experiment on MCF7 [3] and in the experiment on MCF7 [4] was Active. Besides, the half-maximal inhibitory concentration (IC50) in the experiment with MCF7 [2] was found to be 16 µM; with MCF7 [6], 12 µM; in the experiment with MCF7 [9] it was 15.1 µM. Moreover, the “growth inhibition (GI)” value with MCF7 [5], in the experiment on MCF7 [7], in the experiment with MCF7 [8], in the experiment with MCF7 [10] and in the experiment on MCF7 [12] was “Active” in each case. Moreover, the “growth inhibition (GI)” value in the experiment on MCF7 [11] was “inactive”.
For the compound `COc1cccc2c1C(=O)c1c(O)c3c(c(O)c1C2=O)C[C@@](O)(C(=O)CO)C[C@@H]3O[C@H]1C[C@H](N)[C@H](O)[C@H](C)O1`, the result with MCF7 [1], in the experiment with MCF7 [3] and with MCF7 [4] was Active.

In general, IC50 refers to the midpoint of a concentration-inhibition curve.
